Molecules are shown by their SMILES.
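Also: active if original authors judged signal statistically different from baseline.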

The first test concerns the target T1, UniProt E9Q546.
T1 sequence (whole entry): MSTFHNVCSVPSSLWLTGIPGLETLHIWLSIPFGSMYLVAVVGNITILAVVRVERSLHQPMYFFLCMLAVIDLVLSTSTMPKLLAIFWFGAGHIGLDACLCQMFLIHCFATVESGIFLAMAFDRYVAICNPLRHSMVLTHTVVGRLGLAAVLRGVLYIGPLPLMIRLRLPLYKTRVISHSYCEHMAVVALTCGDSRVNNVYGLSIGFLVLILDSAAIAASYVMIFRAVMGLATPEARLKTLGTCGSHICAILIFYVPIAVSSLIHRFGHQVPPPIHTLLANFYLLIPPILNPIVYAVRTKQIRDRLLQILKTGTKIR
As to conditions: stereoisomer not certain. Put shortly: (§1)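 Each receptor–molecule pair is labelled responsive or non-responsive (inactive) according to whether the original authors judged the measured signal statistically different from baseline. The data were taken from the main text and supplementary material of published papers and checked for typos and inconsistencies. Assay methods differed by source, with transient luciferase assays in mammalian cell lines being common.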
As to `CCCC=O`, the “odorant receptor agonist call” value was “inactive”.

Take `CCCCCCCCCCOC(C)=O`: the “odorant receptor agonist call” value is “inactive”.

For `C=CC(=O)CCCCC`, the “odorant receptor agonist call” value was “inactive”.

Turning to `C=C(C)C1CCC(C)C(O)C1` (configuration not stated), the “odorant receptor agonist call” value was “inactive”.

Consider `CCc1ccc(O)cc1`, for which the “odorant receptor agonist call” value was “inactive”.

In the case of `CNc1ccccc1C(=O)OC`, the “odorant receptor agonist call” value is “inactive”.

On to `C=CC(C)=CCC=C(C)CCC=C(C)C`, for which the “odorant receptor agonist call” value is “inactive”.

As for `Cc1ccc(C(C)C)cc1`, the “odorant receptor agonist call” value is “inactive”.

As to `C1CCOCC1`, the “odorant receptor agonist call” value was “inactive”.

For the compound `c1ccc2ncccc2c1`, the “odorant receptor agonist call” value was “inactive”.

On to `CCCCCC(=Cc1ccccc1)C(OC)OC`, for which the “odorant receptor agonist call” value was “inactive”.

For `CCC(C)O` (configuration not stated), the “odorant receptor agonist call” value is “inactive”.

As for `O=c1ccc2ccccc2o1`, the “odorant receptor agonist call” value was “inactive”.

On to `C=CC(=C)CCC=C(C)C`, for which the “odorant receptor agonist call” value was “inactive”.

On to `CC(=O)OC1(C)CCC23CC1C(C)(C)C2CCC3C` (configuration not stated), for which the “odorant receptor agonist call” value is “inactive”.

On to `CCCCCCC(=O)OCCCC`, for which the “odorant receptor agonist call” value was “inactive”.

`CC1CC=CCCCCCCCCCC(=O)C1` (configuration not stated): the “odorant receptor agonist call” value was “inactive”.

Regarding `CC=C(C)C=O`, the “odorant receptor agonist call” value is “inactive”.

Consider `OCCc1ccccc1`, for which the “odorant receptor agonist call” value is “inactive”.

For `CCCO`, the “odorant receptor agonist call” value was “inactive”.

With `CCCCCCCCC=CC=O`, the “odorant receptor agonist call” value was “inactive”.

With `CCC=CCCC=CC=O`, the “odorant receptor agonist call” value is “inactive”.

Consider `CCCCCCC(=O)[O-].[H+]`, for which the “odorant receptor agonist call” value was “inactive”.

As for `CCCCCCCCCC=CC=O`, the “odorant receptor agonist call” value was “inactive”.

On to `CCCCCCCC(=O)[O-].[H+]`, for which the “odorant receptor agonist call” value is “active”.

For `CCCCOC(=O)C(C)OC(=O)CCC` (configuration not stated), the “odorant receptor agonist call” value was “inactive”.

As for `O=C(O)CCCCCCCCC(=O)O`, the “odorant receptor agonist call” value was “inactive”.

In the case of `CCCCCO`, the “odorant receptor agonist call” value is “inactive”.

As to `CCC(C(=O)O)c1ccccc1` (configuration not stated), the “odorant receptor agonist call” value is “inactive”.

Consider `O=C(O)C1CCC1`, for which the “odorant receptor agonist call” value is “inactive”.

On to `CCCC(C)=O`, for which the “odorant receptor agonist call” value was “inactive”.

The target in another test is T2, UniProt E9Q6Z7.
T2 sequence (whole entry): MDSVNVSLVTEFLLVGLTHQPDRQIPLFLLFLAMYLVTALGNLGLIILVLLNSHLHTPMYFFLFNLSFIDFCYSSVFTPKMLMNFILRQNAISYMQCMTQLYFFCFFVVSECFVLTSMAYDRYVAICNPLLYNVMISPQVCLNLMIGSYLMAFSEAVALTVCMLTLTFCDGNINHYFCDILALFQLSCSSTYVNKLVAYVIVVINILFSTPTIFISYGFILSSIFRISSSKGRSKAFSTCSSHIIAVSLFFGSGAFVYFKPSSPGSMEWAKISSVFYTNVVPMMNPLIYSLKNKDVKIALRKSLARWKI
As to conditions: stereoisomer not certain. Put shortly:
as §1
For `CCCC=O`, the “odorant receptor agonist call” value was “inactive”.

For `CCCCCCCCCCOC(C)=O`, the “odorant receptor agonist call” value is “inactive”.

As for `C=CC(=O)CCCCC`, the “odorant receptor agonist call” value is “inactive”.

Consider `C=C(C)C1CCC(C)C(O)C1` (configuration not stated), for which the “odorant receptor agonist call” value is “inactive”.

Turning to `CCc1ccc(O)cc1`, the “odorant receptor agonist call” value was “inactive”.

For `CNc1ccccc1C(=O)OC`, the “odorant receptor agonist call” value was “inactive”.

On to `C=CC(C)=CCC=C(C)CCC=C(C)C`, for which the “odorant receptor agonist call” value is “inactive”.

For the compound `Cc1ccc(C(C)C)cc1`, the “odorant receptor agonist call” value was “inactive”.

In the case of `C1CCOCC1`, the “odorant receptor agonist call” value was “inactive”.

On to `c1ccc2ncccc2c1`, for which the “odorant receptor agonist call” value was “inactive”.

Regarding `CCCCCC(=Cc1ccccc1)C(OC)OC`, the “odorant receptor agonist call” value was “inactive”.

With `CCC(C)O` (configuration not stated), the “odorant receptor agonist call” value is “inactive”.

As to `C=CC(=C)CCC=C(C)C`, the “odorant receptor agonist call” value is “inactive”.

As for `CC(=O)OC1(C)CCC23CC1C(C)(C)C2CCC3C` (configuration not stated), the “odorant receptor agonist call” value was “inactive”.

For `CCCCCCC(=O)OCCCC`, the “odorant receptor agonist call” value is “inactive”.

In the case of `CC1CC=CCCCCCCCCCC(=O)C1` (configuration not stated), the “odorant receptor agonist call” value was “inactive”.

For `CC=C(C)C=O`, the “odorant receptor agonist call” value was “inactive”.

In the case of `OCCc1ccccc1`, the “odorant receptor agonist call” value was “inactive”.

Consider `CCCO`, for which the “odorant receptor agonist call” value is “inactive”.

In the case of `CCCCCCCCC=CC=O`, the “odorant receptor agonist call” value is “inactive”.

In the case of `CCC=CCCC=CC=O`, the “odorant receptor agonist call” value is “inactive”.

Regarding `CCCCCCCCCC=CC=O`, the “odorant receptor agonist call” value was “inactive”.

In the case of `O=C(O)CCCCCCCCC(=O)O`, the “odorant receptor agonist call” value is “inactive”.

As to `O=C(O)C1CCC1`, the “odorant receptor agonist call” value is “inactive”.

The target in the next test is T3, UniProt K7N609.
T3 sequence (whole entry): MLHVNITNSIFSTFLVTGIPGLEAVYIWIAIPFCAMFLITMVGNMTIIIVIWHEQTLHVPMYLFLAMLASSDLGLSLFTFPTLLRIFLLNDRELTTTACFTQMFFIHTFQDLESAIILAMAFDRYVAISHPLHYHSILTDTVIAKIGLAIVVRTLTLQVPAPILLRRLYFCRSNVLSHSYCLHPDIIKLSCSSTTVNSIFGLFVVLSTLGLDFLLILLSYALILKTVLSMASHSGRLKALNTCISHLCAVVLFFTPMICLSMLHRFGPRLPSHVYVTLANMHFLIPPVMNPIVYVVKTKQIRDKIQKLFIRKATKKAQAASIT
The following applies: stereoisomer not certain. Put shortly:
as §1
On to `O=c1ccc2ccccc2o1`, for which the “odorant receptor agonist call” value is “inactive”.

As to `CCCCCCC(=O)[O-].[H+]`, the “odorant receptor agonist call” value is “inactive”.

`CCCCCCCC(=O)[O-].[H+]`: the “odorant receptor agonist call” value was “inactive”.

In the case of `CCCCOC(=O)C(C)OC(=O)CCC` (configuration not stated), the “odorant receptor agonist call” value is “inactive”.

On to `CCCCCO`, for which the “odorant receptor agonist call” value is “inactive”.

Turning to `CCC(C(=O)O)c1ccccc1` (configuration not stated), the “odorant receptor agonist call” value is “inactive”.

On to `CCCC(C)=O`, for which the “odorant receptor agonist call” value is “inactive”.

The values above are taken from the M2OR odorant receptor database.
